High-throughput results: PubChem BioAssay, several laboratories
Hits are enriched below; roughly 4% of the tested compounds scored in any of these assays.
Measles CPE = compounds protecting cells from measles virus cytopathic effect, primary screen, measles RdRp inhibitor project, single point, MLSMR library, absorbance. actives 1.5% (n = 140,000). protection (pct of control), % at 4 µM. Measles virus-infected cells, CPE protection; in the data active = protection mostly above about 24%, no sharp cut-off; inactive = mostly below about 26%
Yeast lifespan up = compounds extending yeast replicative lifespan, primary screen, S. cerevisiae, OD615; S. cerevisiae growth with nicotinamide; deaD strain in restrictive glucose medium; inhibition of the nicotinamide effect, % at 10 µM; actives 0.68% (n = 130,000); AID 775, 2007;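 active = inhibition above a set limit, placed 3 SD over the median of all compounds, cut at about 26% in these data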;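 note: 0% = nicotinamide-treated wells and 100% = cells grown without nicotinamide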
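Assay system: DeaD-strain S. cerevisiae. Medium: CSMM-D glucose medium, restrictive. Reagent: nicotinamide, 1.5 mM, co-present with compound. Compound: 10 µM single point, 0.25% DMSO. Schedule: culture preincubation 4 h, compound exposure 48 h, both 30 °C. Detection: absorbance at 615 nm.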
RAM inhibit = inhibitors of the yeast RAM network, primary screen, dse1pr::URA3 reporter, 5-FOA selection. actives 1.8% (n = 190,000). AID 868, 2007. S. cerevisiae dse1pr::URA3 reporter, 5-FOA growth OD615, 2 d; analog-sensitive cbk1-as2 kinase mutant strain. inhibition, % at 50 µM;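 active = inhibition above a set limit, 3 SD over mean compound inhibition, cut at about 8.4% in these data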;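 note: 0% = DMSO-only wells with no growth and 100% = 10 µM 1-NA-PP1 full growth; inhibition rescues growth on 5-FOA so higher OD means more RAM inhibition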
BB579 growth dn = growth inhibitors of yeast BB579 in restrictive medium, primary screen, yeast lifespan-shortening project, S. cerevisiae | OD615, 48 h | inhibition, % at 10 µM | actives 0.51% (n = 140,000) | AID 804, 2007;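 active = inhibition above a set limit, 3 SD over the mean compound inhibition, cut at about 44% in these data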
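test system = yeast BB579 (DeaD) | buffer or medium = restrictive CSMM-D medium | doses = single compound dose of 10 µM, 0.25% DMSO final | times = 4 h preincubation and 48 h exposure at 30 °C | technique = culture absorbance at 615 nm | benchmarks = amphotericin B 10 µg/mL, positive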
MDM2 E3 inh = MDM2-luciferase reporter signal enhancers, primary screen, MDM2 E3 ligase inhibitor project, cell-based, luminescence, 1536-well. E3 ubiquitin-protein ligase Mdm2 (Homo sapiens), Q00987. cell-based MDM2 ubiquitination luciferase reporter, 2 h; 0 = plate control, 100 = twice control, blank-subtracted. signal enhancement, % at 5 µM. actives 0.11% (n = 210,000). AID 1230, 2008;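 active = signal enhancement of 30% or more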;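 note: luminescence tracks abundance of the self-degrading MDM2-luciferase fusion protein; higher signal means inhibition of MDM2 E3 ligase activity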
Target sequence (Q00987 whole entry, looked up, the tested form may be a part): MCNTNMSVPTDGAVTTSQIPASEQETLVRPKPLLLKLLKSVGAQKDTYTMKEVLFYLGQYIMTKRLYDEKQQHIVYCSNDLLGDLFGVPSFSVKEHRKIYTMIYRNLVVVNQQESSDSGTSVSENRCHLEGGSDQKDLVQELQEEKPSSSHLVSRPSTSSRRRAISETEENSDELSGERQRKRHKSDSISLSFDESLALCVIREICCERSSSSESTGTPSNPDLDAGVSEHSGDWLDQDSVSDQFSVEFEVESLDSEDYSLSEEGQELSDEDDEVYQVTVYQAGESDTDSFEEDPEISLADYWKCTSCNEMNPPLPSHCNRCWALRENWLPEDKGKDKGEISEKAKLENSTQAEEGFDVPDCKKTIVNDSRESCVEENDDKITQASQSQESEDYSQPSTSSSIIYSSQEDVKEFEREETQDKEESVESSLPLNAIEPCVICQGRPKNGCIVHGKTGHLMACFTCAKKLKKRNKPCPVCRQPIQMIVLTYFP
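Buffer or medium: Cells held in DMEM | Assay system: Stable mammalian line carrying autodegrading MDM2–luciferase fusion reporter | Quantity: 2000 cells/well | Times: 4 h settle plus 2 h compound, 37 °C | Doses: One concentration, 5 µM, with 0.2% DMSO | Technique: Luminescence with SteadyLite reagent, 15 min at room temperature | Benchmarks: Plate controls and plate blanks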
Insulin prom inh = inhibitors of insulin promoter-driven GFP, primary screen, imaging, TRM-6 cells (human fetal islet line), eGFP reporter, cell count; reporter expression induced with tamoxifen; inhibition, % at 2 µM; actives 0.9% (n = 130,000); AID 1273, 2008;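 active = inhibition above the mean plus 3 SD, with well images judged a real hit on visual review, cut at about 60% in these data, passing the limit was not always enough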
* marks the source's active call; other numbers are inactive results; x = no result shown.

SMILES | Measles CPE | Yeast lifespan up | RAM inhibit | BB579 growth dn | MDM2 E3 inh | Insulin prom inh
COc1ccc(Cn2c(-c3ccco3)nc3oc4cc(OC)ccc4c(=O)c3c2=O)cc1 | 9 | 19 | 1 | -28 | -2 | 43
CCC(Cc1ccccc1)NC(=O)CSc1ccsc1[N+](=O)[O-] (stereo not drawn) | 32 | -7 | 4 | -19 | -18 | 6
O=S(=O)(c1ccc(Cl)cc1)N1CCC(n2cnc3cc(C(F)(F)F)ccc32)CC1 | x | x | x | x | x | -6
CCn1c(CNc2ccc(C)cc2)nnc1SCC(N)=O | 22 | x | 0 | -20 | 0 | 57
CCC(=O)Nc1ccccc1C(=O)OCC(=O)c1ccc2ccccc2c1 | 17 | -10 | 10* | -69 | -8 | 27
NS(=O)(=O)c1ccc(NC(=O)COC(=O)c2cnccn2)cc1 | x | x | 2 | x | -5 | x
c1ccc(CSc2nc3ccccc3[nH]2)cc1 | x | x | x | x | -28 | x
Cc1ccccc1C(=O)NNC(=O)Nc1ccccc1 | x | x | 2 | x | -7 | x
O=C(COc1ncnc2ccccc12)Nc1cc([N+](=O)[O-])ccc1F | x | x | x | x | -7 | x
O=C(Nc1cccc(Cl)c1)Nc1cccc(Cl)c1 | 12 | x | 3 | -26 | -16 | -100
NS(=O)(=O)c1cccc(NC(=O)COC(=O)/C(=C/c2cccs2)c2cccs2)c1 | 15 | -1 | 5 | -14 | -16 | 22
O=C(C/C=N/OCc1ccccc1F)c1cnc(-c2ccc(Cl)cc2)s1 | 7 | -10 | 7 | -26 | -10 | 4
O=C(CSc1nnc(-c2ccccc2F)n1CCc1ccccc1)Nc1ccc2[nH]c(=O)[nH]c2c1 | 4 | -2 | 9.0* | -13 | -8 | -31
c1ccc(CSCc2nc3ccccc3[nH]2)cc1 | 9 | -2 | 2 | -18 | -5 | 76*
Cc1cc(C(=O)COC(=O)c2ccc(O)cc2)c(C)n1Cc1ccco1 | 16 | 21 | 6 | -69 | -11 | 38
COC(=O)CN(C(=O)CSc1nnc(-c2cccc(OC)c2)o1)c1ccc(OC)cc1 | 10 | 9 | 11* | -72 | -17 | 45
O=C(CSc1nc2ccc(Cl)cc2[nH]1)NCCc1ccccc1 | 29* | 3 | 2 | -15 | -10 | 7
COc1cc(S(=O)(=O)Nc2cccc(C)c2)ccc1N=Cc1c(C)[nH]n(-c2ccccc2)c1=O | 20 | -5 | 8.5* | -33 | -8 | -30
COc1cc(C)c(Br)cc1S(=O)(=O)N1CCCC1 | 30* | -3 | 0 | 11 | -12 | 3
CCCn1c(SCC(=O)N2CCCC2)nc2c1c(=O)n(C)c(=O)n2C | 3 | -12 | 0 | -24 | -17 | x
CN(Cc1c(O)ccc2c1oc(=O)c1ccccc12)C1CCCCC1 | 4 | 46* | -1 | -23 | -18 | x
Cc1cc(C(=O)N/N=C/c2cccc([N+](=O)[O-])c2O)n[nH]1 | 17 | -3 | 3 | 44* | -18 | x
COc1ccc(CN(CCC(c2ccc(F)cc2)C2CCOC(C)(C)C2)C(=O)c2ccco2)cc1 (stereo not drawn) | 15 | 16 | 9.8* | -46 | -3 | 21
COc1cccc(/C=C/C(=O)Oc2ccc(C(=O)c3ccc(F)cc3)cc2)c1 | 26 | 3 | 8.7* | -21 | 0 | x
Cc1cc(C)cc(CSCC(=O)NN=C2CCCCCC2)c1 | 9 | -1 | 0 | -32 | -4 | -47
C=CCSC(=C(C#N)C#N)c1cc2c([nH]1)CCCC2 | 1 | -8 | 11* | 61* | -22 | -36
O=C1OC2(CCCCC2)OC(=O)C1=CNc1nccs1 | 33 | 25 | 2 | -16 | -11 | 12
CNc1nc(-c2ccccc2)nc(-c2ccccc2)c1C#N | 61* | -17 | 5 | -37 | -8 | 29
CCCN1CCN(C(=O)c2cccc3c2C(=O)N(CCOC)C3)CC1 | 44* | -5 | 0 | -34 | -14 | x
